MrgX1 antag = antagonists of human MrgX1 receptor, primary screen, HEK293 cells, Fluo-4 calcium flux; Mas-related G-protein coupled receptor member X1 (Homo sapiens), Q96LB2; BAM8-22 antagonism; hits give low values; B-score at 10 µM; 310,000 compounds, 1.3% hits; AID 588676, 2011;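 active = calcium-response B-score plate-corrected more than 3 library SD below zero, starting fluorescence within 5 deviations, no agonist response on first addition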;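 also: peak minus trough fluorescence over baseline after final BAM8-22 challenge near maximal dose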
Target sequence (Q96LB2 whole entry, looked up): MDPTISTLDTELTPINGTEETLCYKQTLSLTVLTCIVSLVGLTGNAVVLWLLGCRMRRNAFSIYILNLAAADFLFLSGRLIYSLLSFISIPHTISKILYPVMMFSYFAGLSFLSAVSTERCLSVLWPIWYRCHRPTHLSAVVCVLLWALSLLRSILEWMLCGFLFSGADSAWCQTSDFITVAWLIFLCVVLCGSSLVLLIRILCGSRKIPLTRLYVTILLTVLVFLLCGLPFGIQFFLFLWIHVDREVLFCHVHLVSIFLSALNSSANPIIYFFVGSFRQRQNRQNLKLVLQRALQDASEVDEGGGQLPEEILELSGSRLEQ
RGS4 inh = RGS4 inhibitors, primary screen, cell-based, HEK293 M3R inducible RGS4, calcium flux; Regulator of G-protein signaling 4 (Homo sapiens), P49798; Fluo-4 calcium flux; hits give high values; triggered by carbachol at its EC20; B-score at 10 µM; 310,000 compounds, 0.45% hits; AID 463165, 2010;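 active = B-score, a plate-corrected calcium signal, over three deviations above library mean, with baseline fluorescence within five deviations of library mean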;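 also: RGS4 expression induced by doxycycline in cells with stable M3 receptor; B-score is computed from the integrated fluorescence ratio over baseline after carbachol; higher B-score means a larger calcium signal and so more RGS4 inhibition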
Target sequence (P49798 whole entry, looked up): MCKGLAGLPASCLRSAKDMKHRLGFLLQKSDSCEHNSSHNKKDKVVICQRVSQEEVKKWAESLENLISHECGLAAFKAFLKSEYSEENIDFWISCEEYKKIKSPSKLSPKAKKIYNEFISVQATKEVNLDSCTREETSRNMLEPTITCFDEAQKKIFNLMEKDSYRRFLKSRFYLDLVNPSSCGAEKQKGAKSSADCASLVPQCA
MrgX1 allo act = positive allosteric modulators of MrgX1, primary screen, HEK293 cells, Fluo-4 calcium flux | B-score at 10 µM | Mas-related G-protein coupled receptor member X1 (Homo sapiens), Q96LB2 | FDSS; hits give high values | 310,000 compounds, 0.63% hits | AID 588675, 2011;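 active = plate-corrected calcium response at least 3 library SD above typical, normal starting fluorescence, not activating the receptor alone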;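 also: compound read alongside a low EC10 to EC30 dose of BAM8-22 agonist; peak minus trough fluorescence over baseline measured at the second addition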
MrgX1 agonist = agonists of human MrgX1 receptor, primary screen, HEK293 cells, Fluo-4 calcium flux; Fluo-4 calcium fluorescence, agonist mode; hits give high values; B-score at 10 µM; 310,000 compounds, 0.44% hits; AID 588627, 2011;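 active = calcium response B-score plate-corrected fluorescence ratio at least 3 library SD, with starting fluorescence B-score inside 5 SD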
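System: HEK293 cells stably expressing human MrgX1 receptor; Dosing: test compound in the initial addition of three; Schedule: overnight plating, then 30 min 37 °C plus 30 min room-temperature dye loading; Detection: kinetic calcium dye fluorescence, Fluo-4 NW; Controls: per-plate positive and negative controls for Z′ factor.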
RGS4 act = RGS4 potentiators or activators, primary screen, cell-based, HEK293 M3R inducible RGS4, calcium flux; carbachol calcium flux Fluo4; hits give low values; B-score at 10 µM; 310,000 compounds, 0.92% hits; AID 463111, 2010;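 active = B-score of the integrated calcium signal more than 4 SD below the library mean, with starting fluorescence not abnormally high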;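 also: negative B-score means reduced calcium response which marks RGS4 activation or potentiation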
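test system = HEK293 cells with stable M3R and inducible RGS4 | schedule = recording 10 s baseline at 1 Hz, 100 s post-agonist | technique = Fluo4-AM (2 µM) calcium-flux fluorescence, kinetic read | measure = Agonist-evoked peak-minus-minimum fluorescence over baseline, integrated ratio, B score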
RGS4 act valid = reduced carbachol calcium response, RGS4-induced M3R cells, confirmation, RGS4 activator project, cell-based, HEK293 M3R/RGS4 inducible, calcium flux, duplicate. 1,100 compounds, 89% hits. carbachol calcium flux Fluo4. shares compounds with RGS4 act. inhibition, % at 10 µM;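 active = inhibition above 3 SD of the buffer control wells, cut at about 41% in these data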;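 also: signal is the integrated peak-minus-minimum Fluo4 fluorescence over baseline ratio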
RGS4 act ctr = counter-screen for RGS4 activators: effect in non-induced cells; shares compounds with RGS4 act; HEK293 M3R non-induced RGS4, Fluo4 calcium flux; after carbachol challenge at its EC90; inhibition, % at 10 µM; 1,100 compounds, 82% hits; AID 602283;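 active = inhibition exceeding 3 SD of buffer-only control wells, cut at about 26% in these data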;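 also: percent drop in integrated peak-minus-baseline over baseline Fluo4 ratio after carbachol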
The depositor's hits bear a star; i = inactive; nt = not tested or not shown. Compounds with a hit are over-represented: about 3.5% of the library has one in this group of screens.

SMILES | MrgX1 antag | RGS4 inh | MrgX1 allo act | MrgX1 agonist | RGS4 act | RGS4 act valid | RGS4 act ctr
Cc1nn(-c2ccc(N3CCCCC3)nn2)c(C)c1CCC(=O)Nc1ccc(F)c(F)c1 | i | i | i | i | -8.5* | 64* | 49*
O=c1c(-c2ccc3c(c2)OCCO3)coc2cc(O)cc(O)c12 | i | i | i | i | i | nt | nt
N#Cc1ccsc1NC(=O)CCc1ccccc1 | i | i | i | i | i | nt | nt
O=C(NC1CCCCCC1)c1ccco1 | i | i | i | i | i | nt | nt
Cc1cccc(-c2n[nH]c(=S)n2Cc2ccccc2)c1 | i | i | i | i | -8* | 0 | 0
COc1ccc(C2NC(=O)NC(O)(C(F)(F)F)C2C(=O)c2ccc(F)cc2)cc1 (stereo unspecified) | i | i | i | i | -8.8* | 92* | 83*
CCCCN(CCCC)S(=O)(=O)c1ccc(NC(=O)c2ccc([N+](=O)[O-])cc2Cl)cc1 | i | i | i | i | -11* | 86* | 60*
CCOCCCN(C)C1CCN(C(=O)c2oc3ccccc3c2NC(=O)c2ccc(F)cc2)CC1 | i | i | i | i | i | nt | nt
Cc1ccc(-c2cc(C(=O)Nc3cccnc3)c3ccccc3n2)o1 | i | i | i | i | i | nt | nt
Cn1ccc(C(=O)NC(=S)Nc2ccc([N+](=O)[O-])cc2O)n1 | i | i | i | i | i | nt | nt
CCCC1(c2ccccc2)NC(=O)N(CC(=O)N(C)Cc2c(F)cccc2Cl)C1=O (stereo unspecified) | i | i | i | i | i | nt | nt
CN(Cc1ccccc1)S(=O)(=O)c1ccc(NS(=O)(=O)Cc2ccccc2)cc1 | i | i | i | i | -8.8* | 85* | 57*
O=C(NCc1cccnc1)/C(=C/c1ccco1)NC(=O)c1ccccc1 | i | i | i | i | i | nt | nt
NCCCC(=O)N1c2ccccc2Sc2ccc(Cl)cc21 | i | i | i | i | -7.9* | 91* | 85*
COc1c(C(=O)Nc2ccc(Cc3ccncc3)cc2)ccc2ccccc12 | i | i | i | i | -13* | 92* | 86*
COc1ccc(S(=O)(=O)NC2CCCC2)cc1C(N)=O | i | i | i | i | i | nt | nt
Cc1ccc(C(OCC(C)(C)C[N+](C)(C)C)c2ccccc2)cc1 (stereo unspecified) | i | i | i | i | -11* | 88* | 63*
O=S(=O)(NCc1csc(-c2cccs2)n1)c1cccs1 | i | i | i | i | -8* | 0 | 0
Cc1ccc(C)c(OCC(=O)N2CCc3ccccc3C2)c1 | i | i | i | i | -7.7* | 56* | 84*
COc1cc(/C=C/c2[nH]c(=O)[nH]c(=O)c2[N+](=O)[O-])cc(OC)c1O | i | i | i | i | i | nt | nt
Cc1ccn(S(=O)(=O)c2ccc(C(C)(C)C)cc2)n1 | i | i | i | i | -7.8* | 92* | 26*
Cc1ccc(NC(=S)NC(NC(=O)c2ccccc2C)C(Cl)(Cl)Cl)c(C)c1 (stereo unspecified) | i | i | i | i | -8.5* | 0 | 0
COC(=O)c1nc2cc3c(cc2c(C)c1C(=O)OC)OCO3 | i | i | i | i | i | nt | nt
CC1CC(OC(=O)C(O)c2ccccc2)CC(C)(C)N1C (stereo unspecified) | i | i | i | i | -10* | 77* | 38*
CN(C)c1ccc(NC(=O)CSc2nc(C3CC3)nc3ccccc23)cc1 | i | i | i | i | i | nt | nt
SMILES | MrgX1 antag | RGS4 inh | MrgX1 allo act | MrgX1 agonist | RGS4 act | RGS4 act valid | RGS4 act ctr
COc1ccc(CCC(C)NC2C3CC4CC(C3)CC2C4)cc1 (stereo unspecified) | nt | i | nt | nt | -8.8* | 92* | 87*
CCN(CC)CCNC(=O)c1ccc(NC(=O)c2c(C)nn(-c3ccc(F)cc3)c2Cl)cc1 | i | i | i | i | -9.8* | 92* | 88*
CCOC(=O)CCCNC(=O)CSc1nnc(-c2ccccc2)c(-c2ccccc2)n1 | i | i | i | i | i | nt | nt
O=C(Nc1ccc2nccnc2c1)Nc1ccccc1Cl | i | i | i | i | i | nt | nt
CCn1ccnc1CNC(=O)c1ccc2oc(C(C)C)nc2c1 | i | i | i | i | -8.2* | 82* | 47*
Oc1[nH]c2ccccc2c1C1=NCCCCC1 | i | i | i | i | i | nt | nt
C[C@@]12C(=O)N(c3ccc(F)cc3)C(=O)N1[C@@H]1c3ccccc3OC[C@@H]1[C@H]2c1ccccc1 | i | i | i | i | i | nt | nt
CN(Cc1c(F)cccc1Cl)C(=O)c1cnc2ccccc2n1 | i | i | i | i | i | nt | nt
Cc1ccc(Cl)cc1N1CCN(C(=O)CN(c2ccccc2)S(=O)(=O)N(C)C)CC1 | i | i | i | i | i | nt | nt
CCCN1CCN(CCCNC(=O)c2ccc(NC(=O)C3=C(C)OCCS3)cc2)CC1 | i | i | i | i | i | nt | nt
Cc1c(C(=O)N2CCN(c3ccccc3)CC2)sc2ncnc(N3CCN(c4ccccn4)CC3)c12 | i | i | i | i | -9.7* | 80* | 48*
OCC1(Cc2ccccc2Cl)CCN(C/C=C/c2ccccc2)CC1 | i | i | i | i | -9.2* | 94* | 83*
O=C(COc1ccccc1[N+](=O)[O-])N1CCN(c2ccccn2)CC1 | i | i | i | i | i | nt | nt
Cc1ccc(NC(=S)Nc2c(C)n(C)n(-c3ccccc3)c2=O)cc1 | i | i | i | i | i | nt | nt

Screening results from PubChem BioAssay.
